Results on 8 molecules are retold here after PMC12263870 (Scientific Reports, 2025).

The structures appear in SMILES notation.

What is called IC50 is the point on the concentration scale where inhibition reaches its midpoint. Broadly, the Ki is a dissociation constant, usually derived from enzyme kinetics or from competition with a known ligand.

The test system of experiment [1] is BSA-glycation mediated methylglyoxal (MG). Nature of the experiment: Anti-glycation assay: BSA-glycation mediated methylglyoxal. The settings on record: for IC50: read-out: BSA-glycation inhibition category by IC50 criteria, category in words; for BSA-glycation mediated MG % Inhibition at 500 µM: mean ± SD. It is filed as biochemical, bovine. In short, it runs like this: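 Fluorescence anti-glycation assay. BSA (10 mg/mL) was in 0.1 M phosphate buffer pH 7.4 with 0.02% NaN3, and 14 mM methylglyoxal was in phosphate buffer. Test compound in DMSO was preincubated with buffer and methylglyoxal at 37°C for 2 h. BSA was then added and the mix incubated at 37°C for 1 day. Fluorescence (ex 370/em 450 nm) was read against a no-inhibitor blank. Aminoguanidine hydrochloride was the positive control. Triplicate, two independent experiments, mean ± SD.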

The target in a further experiment is T1, α-amylase (Sus scrofa, UniProt P00690).
T1 sequence (P00690 16-511): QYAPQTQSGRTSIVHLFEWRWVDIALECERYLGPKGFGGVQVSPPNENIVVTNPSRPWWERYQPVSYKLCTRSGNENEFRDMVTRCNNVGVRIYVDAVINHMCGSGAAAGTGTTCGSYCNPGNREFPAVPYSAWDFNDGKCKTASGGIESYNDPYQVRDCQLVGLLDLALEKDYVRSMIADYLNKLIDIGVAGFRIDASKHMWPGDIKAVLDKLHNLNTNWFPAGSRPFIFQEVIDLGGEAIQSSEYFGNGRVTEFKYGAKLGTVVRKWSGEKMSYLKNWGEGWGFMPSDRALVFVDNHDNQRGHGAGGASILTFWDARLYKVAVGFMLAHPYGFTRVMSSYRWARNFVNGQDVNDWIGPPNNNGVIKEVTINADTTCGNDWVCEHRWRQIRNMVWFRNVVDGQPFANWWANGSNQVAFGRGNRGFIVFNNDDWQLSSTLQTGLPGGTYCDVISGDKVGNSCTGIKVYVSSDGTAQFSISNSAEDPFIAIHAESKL
Description: Inhibitory kinetic analysis. It is filed as biochemical, porcine. The method in brief:
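Porcine pancreatic α-amylase (type VI-B) in phosphate buffer pH 6.0 with 0.02% NaN3. Enzyme stock was 1 mg/mL and CNP-G3 stock 0.5 mM. Test compound and enzyme were preincubated at 37°C for 10 min, then CNP-G3 was added at varied concentrations for 30 min at 37°C, read at 405 nm. Three inhibitor concentrations were used. Inhibition type came from Lineweaver–Burk plots, Ki and Kis from secondary slope and intercept plots.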

Regarding `O=c1cc(-c2ccc(O)cc2)oc2c(Br)c(O)c(Br)c(O)c12` [Compound F2a, 6,8-Dibromoapigenin], the IC50 in experiment [1] was 10.1 to 100 µM.

As for `O=c1cc(-c2ccc(O)c(O)c2)oc2cc(O)cc(O)c12` [Compound F3, Luteolin], the IC50 in experiment [1] is 10.1 to 100 µM.

With `Cl.N=C(N)NN` [Aminoguanidine hydrochloride, reference compound], the “BSA-glycation mediated MG % Inhibition at 500 µM” value in experiment [1] came to 79.66%.

For `O=c1c(O)c(-c2ccc(O)c(O)c2)oc2cc(O)cc(O)c12` [Compound F7, Quercetin], in experiment [1], the IC50 is 10.1 to 100 µM.

Regarding `O=c1cc(-c2ccc(O)c(O)c2)oc2c(Br)c(O)c(Br)c(O)c12` [Compound F3a, 6,8-Dibromoluteolin], at α-amylase, the Ki turned out to be 0.18 µM. At α-amylase (Lineweaver-Burk plot, CNP-G3), the “Inhibition type, α-amylase” value is listed as “mixed-type”. Further, in experiment [1], the IC50 lay in the range of 10.1 to 100 µM.

For the molecule `O=C1C[C@@H](c2ccc(O)cc2)Oc2cc(O)cc(O)c21` [Compound F11, Naringenin], in experiment [1], the “BSA-glycation mediated MG % Inhibition at 500 µM” value was 56.89%.

In the case of `O=C1C[C@@H](c2ccc(O)cc2)Oc2c(Br)c(O)c(Br)c(O)c21` [Compound F11a, 6,8-Dibromonaringenin], the IC50 in experiment [1] fell in the range of 10.1 to 100 µM.

For `O=c1c(O)c(-c2ccc(O)cc2O)oc2cc(O)cc(O)c12` [Compound F6, Morin], the IC50 in experiment [1] is 100 to 200 µM.
